Experimental findings from ChEMBL document CHEMBL1125601, “Comparative molecular field analysis of some clodronic acid esters” (J Med Chem, 1991) are described below.

In data set [1] the test system is Rattus norvegicus. In words: In vivo inhibition of bone resorption tested in rat resorption assay measured at dose of 150 umol/kg after iv administration, expressed as log.
Data set [2] is filed under the species Mus musculus. In words: In vitro inhibition of bone resorption tested in mouse calvarial resorption assay by measuring release of 45Ca from labelled bones; expressed as logit inhibition response. The data set is classed as functional. The procedure, abridged: (§1)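 Mouse calvarial pieces prelabelled with 45Ca, cultured 72 h with PTH (10 nmol/l) plus ester at 100 μmol/l. Calcium release was measured and expressed as percent of control, the control being PTH-stimulated bones without bisphosphonate.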

The test system of data set [3] is Rattus norvegicus. In words: In vivo inhibition of bone resorption tested in rat resorption assay measured at dose of 150 umol/kg after iv administration.
For data set [4], the species on record is Mus musculus. In words: In vitro inhibition of bone resorption tested in mouse calvarial resorption assay by measuring release of 45Ca from labelled bones; expressed as logit inhibition resorption. The data set is classed as functional. The gist of the method: as §1
Data set [5] can be described thus: Partition coefficient (logP). The data set is classed as physicochemical. To be noted: octanol/water. The procedure, abridged:
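Shake-flask partition: 200 mg ester dissolved in 4 mL pH 7.4 phosphate buffer or 1-octanol (each saturated with the other), the opposite phase (4 mL) added, shaken 1 h, left overnight, then centrifuged. Both phases were assayed by capillary GC with nitrogen-phosphorus detection.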

Data set [6] in a line: Bioavailability in rat as ratio of unchanged drug excreted in the urine after p.o dosing to that following i.v. administration. To be noted: po. The format is ADME, organism-based. The procedure, abridged: (§2)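 Sprague-Dawley male rats given clodronate esters at 100 μmol/kg orally and intravenously, three animals per dose level and route. Unchanged drug was measured by capillary GC with nitrogen-phosphorus detection. F = (cumulative oral urinary amount × iv dose)/(cumulative iv urinary amount × oral dose).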

The species entered for data set [7] is Rattus norvegicus. Description: Bioavailability of compound was determined from urinary excretion data in rat, expressed as log. The format is ADME, organism-based, Urine. To be noted: in vivo. The gist of the method: as §2
The species named for data set [8] is Mus musculus. In words: In vitro inhibition of bone resorption tested in mouse calvarial resorption assay by measuring release of 45Ca from labelled bones. More on the design: concentration or dose not given beside the values. The data set is classed as functional. The gist of the method: as §1

In the case of `CCOP(=O)(O)C(Cl)(Cl)P(=O)(O)O`, in the data set on Rattus norvegicus [1], the “Log 1/delta/Ca” value is reported as 3.11. The “Logit_p(conc)” value in the data set listed under Mus musculus [2] came out at 3.26. The “Delta Ca” value with Rattus norvegicus [3] amounted to 0.77 mM. The Inhibition (in general, the relative decrease from the control value, in per cent) in the data set listed under Mus musculus [4] turned out to be 15.4%. Besides, in data set [5], the logP (in general, the decadic logarithm of the partition coefficient of the neutral form, usually between octanol and water) is on record as -5.44. Besides, the bioavailability – broadly, the share of a dose that reaches the circulation, judged against a reference dose that is usually intravenous – in data set [6] worked out at 37.9%. The Logit bioavailability in the data set filed under Rattus norvegicus [7] stood at 3.79.

For `CCCCCCOP(=O)(O)C(Cl)(Cl)P(=O)(OCCCCCC)OCCCCCC`, the Inhibition in the data set listed under Mus musculus [8] was 58%. The “Logit_p(conc)” value in the data set listed under Mus musculus [4] is listed as 4.31. Also, the logP in data set [5] (read-out: logP) turned out to be 4.89.

With `CCCCCCOP(=O)(O)C(Cl)(Cl)P(=O)(O)OCCCCCC`, the “Log 1/delta/Ca” value in the data set on Rattus norvegicus [1] is 2.84. The “Delta Ca” value with Rattus norvegicus [3] was 1.43 mM. The same compound yielded an Inhibition in the data set filed under Mus musculus [8] of 20.5%. In addition, in the data set filed under Mus musculus [4], the “Logit_p(conc)” value came to 3.41. In data set [5] (read-out: logP), the logP is -0.64. Moreover, in data set [6], the bioavailability was found to be 31%. Moreover, the Logit bioavailability in the data set listed under Rattus norvegicus [7] amounted to 3.65.

In the case of `CCCCCCOP(=O)(OCCCCCC)C(Cl)(Cl)P(=O)(O)O`, the “Log 1/delta/Ca” value in the data set on Rattus norvegicus [1] was found to be 3.03. Besides, in the data set with Rattus norvegicus [3], the “Delta Ca” value is 0.93 mM. For the same compound, the Inhibition in the data set filed under Mus musculus [8] is on record as 15.1%. For the same compound, the “Logit_p(conc)” value in the data set filed under Mus musculus [4] was determined as 3.25. Moreover, the logP in data set [5] (read-out: logP) is -0.15. In addition, in data set [6], the bioavailability amounted to 7.6%. The same compound registered a Logit bioavailability in the data set listed under Rattus norvegicus [7] of 2.91.

Take `CCCCCCOP(=O)(O)C(Cl)(Cl)P(=O)(O)O`: the Inhibition in the data set filed under Mus musculus [8] amounted to 21.1%. Also, the “Logit_p(conc)” value in the data set listed under Mus musculus [4] was 3.42. The logP in data set [5] (read-out: logP) is -2.75. Further, in data set [6], the bioavailability was 17.9%. In addition, the Logit bioavailability in the data set listed under Rattus norvegicus [7] is reported as 3.4.

`CC(C)OP(=O)(O)C(Cl)(Cl)P(=O)(O)OC(C)C`: the “Log 1/delta/Ca” value with Rattus norvegicus [1] was found to be 2.96. Moreover, the “Delta Ca” value in the data set with Rattus norvegicus [3] worked out at 1.09 mM. In the data set listed under Mus musculus [8], the Inhibition is 8%. Besides, in the data set filed under Mus musculus [4], the “Logit_p(conc)” value worked out at 2.93. The logP in data set [5] (read-out: logP) was -2.96. The bioavailability in data set [6] is 1.9%. This compound gave a Logit bioavailability in the data set filed under Rattus norvegicus [7] of 2.3.

Regarding `CCOP(=O)(O)C(Cl)(Cl)P(=O)(OCC)OCC`, in the data set on Rattus norvegicus [1], the “Log 1/delta/Ca” value was 3.15. Besides, the “Delta Ca” value with Rattus norvegicus [3] came out at 0.7 mM. This compound gave an Inhibition in the data set listed under Mus musculus [8] of 14.7%. Besides, in the data set filed under Mus musculus [4], the “Logit_p(conc)” value came out at 3.23. In data set [5] (read-out: logP), the logP was -2.37. Besides, the bioavailability in data set [6] is 7%. The compound further registered a Logit bioavailability in the data set filed under Rattus norvegicus [7] of 2.88.

As for `CCOP(=O)(O)C(Cl)(Cl)P(=O)(O)OCC`, the “Log 1/delta/Ca” value with Rattus norvegicus [1] amounted to 2.98. Also, in the data set on Rattus norvegicus [3], the “Delta Ca” value was found to be 1.05 mM. For the same compound, the Inhibition in the data set filed under Mus musculus [8] came out at 12.3%. Moreover, in the data set listed under Mus musculus [4], the “Logit_p(conc)” value was determined as 3.15. Moreover, the logP in data set [5] (read-out: logP) was -3.96. For the same compound, the bioavailability in data set [6] was 34%. The Logit bioavailability in the data set listed under Rattus norvegicus [7] is reported as 3.71.

In the case of `CC(C)OP(=O)(O)C(Cl)(Cl)P(=O)(OC(C)C)OC(C)C`, the “Log 1/delta/Ca” value in the data set with Rattus norvegicus [1] came to 2.82. Further, the “Delta Ca” value in the data set with Rattus norvegicus [3] turned out to be 1.51 mM. Moreover, the Inhibition in the data set filed under Mus musculus [8] amounted to 7.4%. The “Logit_p(conc)” value in the data set listed under Mus musculus [4] is recorded as 2.9. Moreover, the logP in data set [5] (read-out: logP) is -0.95. The bioavailability in data set [6] is 1.9%. Moreover, the Logit bioavailability in the data set listed under Rattus norvegicus [7] came out at 2.28.

As for `CC(C)OP(=O)(OC(C)C)C(Cl)(Cl)P(=O)(O)O`, the “Log 1/delta/Ca” value in the data set on Rattus norvegicus [1] was 2.9. Moreover, in the data set on Rattus norvegicus [3], the “Delta Ca” value is on record as 1.25 mM. In addition, in the data set listed under Mus musculus [8], the Inhibition is on record as 0.8%. Besides, the “Logit_p(conc)” value in the data set filed under Mus musculus [4] came to 1.3. Besides, the logP in data set [5] (read-out: logP) was -3.56. Further, in data set [6], the bioavailability stood at 13.6%. In addition, the Logit bioavailability in the data set listed under Rattus norvegicus [7] came to 3.19.

With `CC(C)OP(=O)(O)C(Cl)(Cl)P(=O)(O)O`, the “Log 1/delta/Ca” value in the data set with Rattus norvegicus [1] amounted to 2.9. In addition, the “Delta Ca” value in the data set with Rattus norvegicus [3] was determined as 1.27 mM. In the data set listed under Mus musculus [8], this compound registered an Inhibition of 11.8%. Moreover, the “Logit_p(conc)” value in the data set filed under Mus musculus [4] came out at 3.12. Moreover, the logP in data set [5] (read-out: logP) was -3.24. Moreover, the bioavailability in data set [6] is 3.6%. This compound also displayed a Logit bioavailability in the data set filed under Rattus norvegicus [7] of 2.57.

As for `CC(C)OP(=O)(OC(C)C)C(Cl)(Cl)P(=O)(OC(C)C)OC(C)C`, the “Log 1/delta/Ca” value with Rattus norvegicus [1] was 2.81. For the same compound, the “Delta Ca” value in the data set on Rattus norvegicus [3] amounted to 1.54 mM. This compound also returned an Inhibition in the data set filed under Mus musculus [8] of 17.5%. Besides, the “Logit_p(conc)” value in the data set listed under Mus musculus [4] was 3.32. Further, in data set [5] (read-out: logP), the logP amounted to 2.89. The bioavailability in data set [6] is 32.1%. The same compound came in with a Logit bioavailability in the data set filed under Rattus norvegicus [7] of 3.67.

Regarding `CCOP(=O)(OCC)C(Cl)(Cl)P(=O)(OCC)OCC`, the “Log 1/delta/Ca” value with Rattus norvegicus [1] is 2.81. Further, the “Delta Ca” value in the data set with Rattus norvegicus [3] is 1.52 mM. This compound also registered an Inhibition in the data set filed under Mus musculus [8] of 18.8%. Moreover, the “Logit_p(conc)” value in the data set filed under Mus musculus [4] is 3.36. The logP in data set [5] (read-out: logP) came out at 1.31. Also, in data set [6], the bioavailability was determined as 5%. In the data set filed under Rattus norvegicus [7], this compound showed a Logit bioavailability of 2.72.
